The target in data set [1] is T1, Cytochrome P450 11B2, mitochondrial (Homo sapiens, UniProt P19099).
T1 sequence (P19099 whole entry): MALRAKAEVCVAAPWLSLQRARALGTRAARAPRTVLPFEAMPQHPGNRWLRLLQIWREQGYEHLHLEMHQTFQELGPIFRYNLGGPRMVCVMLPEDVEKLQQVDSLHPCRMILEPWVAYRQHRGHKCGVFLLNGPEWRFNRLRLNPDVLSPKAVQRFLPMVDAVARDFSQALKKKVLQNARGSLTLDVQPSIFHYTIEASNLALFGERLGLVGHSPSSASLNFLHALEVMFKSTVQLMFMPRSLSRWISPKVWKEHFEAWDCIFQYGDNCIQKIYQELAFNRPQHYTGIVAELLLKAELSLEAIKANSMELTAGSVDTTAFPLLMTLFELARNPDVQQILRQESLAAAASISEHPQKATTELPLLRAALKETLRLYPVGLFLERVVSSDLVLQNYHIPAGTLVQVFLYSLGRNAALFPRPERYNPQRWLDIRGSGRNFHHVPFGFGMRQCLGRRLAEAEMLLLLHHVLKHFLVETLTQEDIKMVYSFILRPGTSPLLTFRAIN
In words: Inhibition of human CYP11B2 expressed in hamster V79 MZh cells assessed as conversion of [4-14C]-11-deoxycorticosterone substrate by HPTLC assay. It is filed as cell-based. In short, it runs like this:
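Hamster V79 MZh fibroblasts expressing human CYP11B2 incubated with [4-14C]-11-deoxycorticosterone (100 nM) and inhibitor at ≥3 concentrations; reaction stopped with ethyl acetate, steroids extracted after shaking and centrifugation (10000g, 2 min). Substrate conversion read by HPTLC with phosphoimaging.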

A further data set deals with CYP3A4 (Homo sapiens, UniProt P08684). In words: Inhibition of human CYP3A4 expressed in baculovirus-infected insect microsomes at 10 uM. It is filed as ADME, Microsome. In short, it runs like this:
(§1)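 Recombinant human CYP1A2, 2B6, 2C9, 2C19, 2D6 or 3A4 in baculovirus-infected insect microsomes (Supersomes), run per manufacturer's protocol. Inhibitor at 1 and 10 μM; percent inhibition is the mean of two experiments.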

In the next data set the target is CYP2D6 (Homo sapiens, UniProt P10635). Briefly: Inhibition of human CYP2D6 expressed in baculovirus-infected insect microsomes at 1 uM. It counts as ADME, Microsome. In short, it runs like this: as §1
CYP2D6, sequence (P10635 whole entry): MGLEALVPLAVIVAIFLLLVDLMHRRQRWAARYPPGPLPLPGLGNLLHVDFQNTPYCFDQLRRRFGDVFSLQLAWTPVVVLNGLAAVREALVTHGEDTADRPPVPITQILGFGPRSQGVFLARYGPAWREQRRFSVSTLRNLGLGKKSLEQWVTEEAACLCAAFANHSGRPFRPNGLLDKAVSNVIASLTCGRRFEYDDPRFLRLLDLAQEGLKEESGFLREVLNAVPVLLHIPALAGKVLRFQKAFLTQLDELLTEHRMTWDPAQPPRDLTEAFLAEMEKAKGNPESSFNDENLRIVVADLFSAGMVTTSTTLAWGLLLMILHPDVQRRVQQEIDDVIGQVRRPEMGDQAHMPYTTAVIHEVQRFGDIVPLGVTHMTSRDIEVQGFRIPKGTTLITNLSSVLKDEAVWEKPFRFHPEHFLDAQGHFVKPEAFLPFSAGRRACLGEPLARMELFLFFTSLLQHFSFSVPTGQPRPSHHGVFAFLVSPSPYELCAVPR
The next data set addresses CYP2C19 (Homo sapiens, UniProt P33261). Briefly: Inhibition of human CYP2C19 expressed in baculovirus-infected insect microsomes at 10 uM. It counts as ADME, Microsome. In short, it runs like this: as §1
Data set [2] has as its target T2, CYP2C9 (Homo sapiens, UniProt P11712). In words: Inhibition of human CYP2C9 expressed in baculovirus-infected insect microsomes at 10 uM. It is filed as ADME, Microsome. In short, it runs like this:
as §1

For data set [3], the target named is T2, CYP2C9. In words: Inhibition of human CYP2C9 expressed in baculovirus-infected insect microsomes at 1 uM. It counts as ADME, Microsome. In short, it runs like this:
as §1

Another data set addresses T3, CYP2B6 (Homo sapiens, UniProt P20813).
T3 sequence (P20813 whole entry): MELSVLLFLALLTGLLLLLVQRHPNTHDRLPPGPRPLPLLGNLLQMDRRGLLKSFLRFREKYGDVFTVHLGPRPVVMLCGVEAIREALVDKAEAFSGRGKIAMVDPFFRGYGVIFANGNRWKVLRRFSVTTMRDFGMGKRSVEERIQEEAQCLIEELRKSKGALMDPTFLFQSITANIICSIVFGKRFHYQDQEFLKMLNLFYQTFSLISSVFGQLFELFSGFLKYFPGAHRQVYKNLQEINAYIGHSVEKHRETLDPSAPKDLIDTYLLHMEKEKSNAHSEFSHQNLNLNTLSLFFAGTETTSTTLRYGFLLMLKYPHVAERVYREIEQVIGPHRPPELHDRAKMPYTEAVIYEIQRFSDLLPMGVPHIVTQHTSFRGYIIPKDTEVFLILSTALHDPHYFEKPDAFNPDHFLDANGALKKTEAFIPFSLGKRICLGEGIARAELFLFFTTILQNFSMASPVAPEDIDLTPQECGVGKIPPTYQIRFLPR
Briefly: Inhibition of human CYP2B6 expressed in baculovirus-infected insect microsomes at 1 uM. It counts as ADME, Microsome. In short, it runs like this:
as §1

The target of another data set is T4, CYP1A2 (Homo sapiens, UniProt P05177).
T4 sequence (P05177 whole entry): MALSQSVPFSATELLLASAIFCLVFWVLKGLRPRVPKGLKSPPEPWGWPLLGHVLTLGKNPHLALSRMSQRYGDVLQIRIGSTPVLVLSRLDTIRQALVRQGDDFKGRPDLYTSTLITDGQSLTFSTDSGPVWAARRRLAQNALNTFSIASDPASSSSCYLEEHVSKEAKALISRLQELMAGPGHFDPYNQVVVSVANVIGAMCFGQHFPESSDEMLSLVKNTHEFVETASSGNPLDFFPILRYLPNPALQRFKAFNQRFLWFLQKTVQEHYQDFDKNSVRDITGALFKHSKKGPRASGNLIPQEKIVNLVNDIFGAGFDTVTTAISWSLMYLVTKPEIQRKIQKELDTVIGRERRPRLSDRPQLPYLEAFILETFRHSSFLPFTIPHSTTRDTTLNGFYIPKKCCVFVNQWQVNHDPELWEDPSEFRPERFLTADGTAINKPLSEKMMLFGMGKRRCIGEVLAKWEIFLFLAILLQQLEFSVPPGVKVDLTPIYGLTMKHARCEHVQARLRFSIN
In words: Inhibition of human CYP1A2 expressed in baculovirus-infected insect microsomes at 10 uM. It counts as ADME, Microsome. In short, it runs like this:
as §1

The target of the next data set is T5, CYP17 (Homo sapiens, UniProt P05093).
T5 sequence (P05093 whole entry): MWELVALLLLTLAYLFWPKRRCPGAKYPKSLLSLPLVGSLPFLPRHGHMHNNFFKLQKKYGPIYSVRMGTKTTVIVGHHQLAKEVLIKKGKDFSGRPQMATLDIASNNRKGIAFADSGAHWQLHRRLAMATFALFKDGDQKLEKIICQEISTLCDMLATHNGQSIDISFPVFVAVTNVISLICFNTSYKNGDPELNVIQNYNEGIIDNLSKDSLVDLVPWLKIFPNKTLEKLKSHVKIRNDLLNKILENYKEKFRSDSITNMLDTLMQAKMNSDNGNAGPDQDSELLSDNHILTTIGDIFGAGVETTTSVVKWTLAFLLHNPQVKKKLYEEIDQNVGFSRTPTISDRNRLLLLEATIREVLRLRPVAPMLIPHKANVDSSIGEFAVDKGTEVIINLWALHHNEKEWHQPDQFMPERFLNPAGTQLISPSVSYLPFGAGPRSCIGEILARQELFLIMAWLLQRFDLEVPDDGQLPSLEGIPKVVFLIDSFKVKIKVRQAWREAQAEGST
Briefly: Inhibition of human CYP17 expressed in Escherichia coli using progesterone substrate at 2 uM. The note with it: recombinant human CYP17 expressed in Escherichia coli, probe progesterone. The method, boiled down: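 50000g sediment of E. coli homogenate recombinantly expressing human CYP17. Progesterone substrate at 25 μM, inhibitor tested at 2 μM.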

The structures appear in SMILES notation.

Results on four compounds are retold here after ChEMBL document CHEMBL1765045, “Fine-tuning the selectivity of aldosterone synthase inhibitors: structure-activity and structure-selectivity insights from studies of heteroaryl substituted 1,2,5,6-tetrahydropyrrolo[3,2,1-ij]quinolin-4-one derivatives” (J Med Chem, 2011).

CYP2C19, sequence (P33261 whole entry): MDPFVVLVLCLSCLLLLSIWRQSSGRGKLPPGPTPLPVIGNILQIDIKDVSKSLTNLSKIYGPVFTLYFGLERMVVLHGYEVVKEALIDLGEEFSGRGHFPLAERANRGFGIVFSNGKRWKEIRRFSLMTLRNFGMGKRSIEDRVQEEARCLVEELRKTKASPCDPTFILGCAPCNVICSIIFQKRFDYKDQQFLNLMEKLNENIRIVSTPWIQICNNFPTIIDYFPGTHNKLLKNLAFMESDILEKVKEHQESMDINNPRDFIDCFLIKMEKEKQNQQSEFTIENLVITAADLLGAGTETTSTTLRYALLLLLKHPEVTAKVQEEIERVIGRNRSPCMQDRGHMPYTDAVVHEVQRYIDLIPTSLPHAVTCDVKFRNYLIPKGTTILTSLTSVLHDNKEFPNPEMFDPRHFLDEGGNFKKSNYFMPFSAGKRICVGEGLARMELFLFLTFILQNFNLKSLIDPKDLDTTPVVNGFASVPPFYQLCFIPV
T2 sequence (P11712 whole entry): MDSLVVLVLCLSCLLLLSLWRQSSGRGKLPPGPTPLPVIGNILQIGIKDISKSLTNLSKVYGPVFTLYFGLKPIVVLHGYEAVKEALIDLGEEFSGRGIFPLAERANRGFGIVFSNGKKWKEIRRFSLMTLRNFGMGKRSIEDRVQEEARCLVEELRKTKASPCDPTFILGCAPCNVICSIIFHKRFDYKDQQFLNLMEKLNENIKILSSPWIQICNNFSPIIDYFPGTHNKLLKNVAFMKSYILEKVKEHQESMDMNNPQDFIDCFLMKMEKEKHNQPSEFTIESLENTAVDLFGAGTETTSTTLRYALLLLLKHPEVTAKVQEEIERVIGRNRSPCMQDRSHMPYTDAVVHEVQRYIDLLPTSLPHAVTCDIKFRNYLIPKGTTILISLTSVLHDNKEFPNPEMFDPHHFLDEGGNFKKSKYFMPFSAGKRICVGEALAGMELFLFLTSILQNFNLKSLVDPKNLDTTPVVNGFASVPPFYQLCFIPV
CYP3A4, sequence (P08684 whole entry): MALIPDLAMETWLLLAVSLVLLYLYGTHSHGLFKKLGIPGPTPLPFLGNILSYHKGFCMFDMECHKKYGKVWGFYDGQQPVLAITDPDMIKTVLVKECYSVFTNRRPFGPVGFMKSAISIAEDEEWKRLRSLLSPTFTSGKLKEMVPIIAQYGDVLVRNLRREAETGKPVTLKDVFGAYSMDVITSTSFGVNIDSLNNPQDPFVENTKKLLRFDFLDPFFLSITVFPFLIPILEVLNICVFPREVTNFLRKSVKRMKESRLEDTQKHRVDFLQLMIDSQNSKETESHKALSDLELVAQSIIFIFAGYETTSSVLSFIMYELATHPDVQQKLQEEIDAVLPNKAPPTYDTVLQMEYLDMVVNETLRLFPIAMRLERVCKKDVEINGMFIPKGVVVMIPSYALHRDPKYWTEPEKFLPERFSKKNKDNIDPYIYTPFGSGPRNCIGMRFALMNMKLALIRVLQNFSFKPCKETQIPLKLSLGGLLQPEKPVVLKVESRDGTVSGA

For orientation: IC50 means the concentration needed to halve the response being measured. For orientation: inhibition means the percentage by which the read-out fell short of the control. For `O=C1CCc2cc(-c3cccnc3)cc3c2N1CC3`, the IC50 in data set [1] came to 1.1 nM. Moreover, the inhibition at 10 µM at CYP3A4 was below 5%; at CYP2C19, below 5%; against CYP2C9 [2], 41%; at CYP1A2 it was 43%. Further, the figures for the inhibition at 1 µM against CYP2D6, at CYP2C9 [3] and on CYP2B6 were below 5%, 6% and below 5%, respectively. On CYP17, the inhibition at 2 µM turned out to be 6%.

For `O=C1CCc2cc(-c3cccnc3)cc3c2N1CCC3`, the IC50 in data set [1] was 2.4 nM. In addition, the inhibition at 10 µM against CYP3A4 was found to be 21%; on CYP2C19, 44%; against CYP2C9 [2] it was 40%; against CYP1A2, 83%. The inhibition at 1 µM was 19% on CYP2C9 [3] and 27% against CYP2B6. At CYP17, the inhibition at 2 µM was 6%.

In the case of `COc1cncc(-c2cc3c4c(c2)CCN4C(=O)CC3)c1`, in data set [1], the IC50 was 0.6 nM. Further, the inhibition at 10 µM is 19% at CYP3A4, 30% at CYP2C19, 42% against CYP2C9 [2] and 72% against CYP1A2. Further, the figures for the inhibition at 1 µM against CYP2D6, against CYP2C9 [3] and at CYP2B6 were 9%, 23% and below 5%, respectively. Also, at CYP17, the inhibition at 2 µM is below 5%.

Regarding `O=C1CCc2cc(-c3cncc(-c4cccc(F)c4)c3)cc3c2N1CC3`, the IC50 in data set [1] was 1.4 nM. Also, the inhibition at 10 µM on CYP3A4 stood at 43%; against CYP2C19, 21%; against CYP2C9 [2], 79%; against CYP1A2 it was 38%. Besides, the inhibition at 1 µM against CYP2D6 was below 5%; against CYP2C9 [3] it was 39%; at CYP2B6, below 5%. Moreover, the inhibition at 2 µM on CYP17 worked out at 7%.
